In ChEMBL document CHEMBL3352559, “Synthesis and pharmacological investigation of aralkyl diamine derivatives as potential triple reuptake inhibitors” (Eur J Med Chem, 2014):

Columns and labels:
[1] = AUC (0 to time) in Sprague-Dawley rat at 0.5 mg/kg, iv; type: ADME, organism-based; set-up: dose 0.5 mg/kg, route intravenous; conditions: plasma
Outline: (§1)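 Male SD rats, fasted overnight until 6 h post-dose. PO group received single 2 mg/kg with heparinized blood sampled at 5, 15, 30 min, 1, 2, 4, 8, 24 h. IV group received single 0.5 mg/kg via femoral vein with sampling at 5, 15, 30 min, 1, 2, 4 h. Plasma stored at -40 °C, quantified by LC/MS/MS; 24 rats per group.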

Salmonella typhimurium [2] = assay: Mutagenic activity in Salmonella typhimurium TA100 assessed as number of reversion mutation at 100 ug/plate; type: toxicity, organism-based; conditions: salmonella enterica subsp. enterica serovar typhimurium
Outline: (§2)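 Ames reversion test in Salmonella typhimurium TA98 and TA100, with and without rat liver S9 metabolic activation. Compound was dissolved in DMSO and added at 3–5000 μg/plate. Each dose, vehicle and positive control was plated in triplicate, and revertant colonies were counted.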

[3] = target: Melanocortin receptor 4 (Homo sapiens) (UniProt P32245); assay: Displacement of [125I] NDP-alpha-MSH from human MC4 receptor at 10 uM relative to control
Outline: (§3)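 Outsourced CNS panel of 55 receptor binding assays run by Cerep. Compound tested at 10 μM, the default primary-binding concentration, with inhibition expressed relative to control. Inhibition above 50% taken as a significant effect.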

[4] = target: Histamine H2 receptor (Homo sapiens) (UniProt P25021); assay: Displacement of [125I]APT from human histamine H2 receptor at 10 uM relative to control; outline: as §3
[5] = Clearance in Sprague-Dawley rat at 0.5 mg/kg, iv; conditions: in vivo
[6] = Drug uptake in Sprague-Dawley rat brain at 0.5 mg/kg ip after 0.08 hrs
[7] = target: Adenosine receptor A3 (Homo sapiens) (UniProt P0DMS8); assay: Displacement of [3H]ABMECA from human adenosine A3 receptor at 10 uM relative to control; outline: as §3
[8] = Drug uptake in Sprague-Dawley rat plasma at 0.5 mg/kg iv after 2 hrs; type: ADME, organism-based; set-up: dose 0.5 mg/kg, route intravenous
Outline: (§4)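 Male SD rats, fasted overnight until 6 h post-dose; single 0.5 mg/kg femoral-vein injection; blood drawn into heparin at 5, 15, 30 min, 1, 2 and 4 h; plasma stored at -40 °C; drug levels by LC/MS/MS; noncompartmental parameters.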

[9] = Drug uptake in Sprague-Dawley rat plasma at 0.5 mg/kg iv after 4 hrs; type: ADME, organism-based; set-up: dose 0.5 mg/kg, route intravenous; outline: as §4
[10] = Drug uptake in Sprague-Dawley rat brain at 0.5 mg/kg iv after 4 hrs; type: ADME, organism-based; set-up: dose 0.5 mg/kg, route intravenous; conditions: read-out: Drug uptake
Rattus norvegicus [11] = assay: Apparent volume of distribution during terminal phase in Sprague-Dawley rat at 0.5 mg/kg, iv; type: ADME, organism-based; set-up: dose 0.5 mg/kg, route intravenous; conditions: in vivo; outline: as §1
[12] = target: 5-hydroxytryptamine receptor 7 (Homo sapiens) (UniProt P34969); assay: Displacement of [3H]LSD from human 5-HT7 receptor at 10 uM relative to control; outline: as §3
[13] = AUC (0 to infinity) in Sprague-Dawley rat at 2 mg/kg, po; type: ADME, organism-based; set-up: dose 2 mg/kg, route oral, time infinity; conditions: plasma; outline: as §1
[14] = Acute toxicity in KM mouse assessed as survival at 150 mg/kg, po up to 14 days (reference value: 100%); type: organism-based; set-up: dose 150 mg/kg, route oral; conditions: in vivo
[15] = target: D(2) dopamine receptor (Homo sapiens) (UniProt P14416); assay: Displacement of [3H]N-Methylspiperone from human dopamine D2S receptor at 10 uM relative to control; outline: as §3
[16] = Ratio of drug level in Sprague-Dawley rat brain to plasma at 0.5 mg/kg iv after 2 hrs; type: ADME, organism-based; set-up: dose 0.5 mg/kg, route intravenous; conditions: read-out: BPR
Rattus norvegicus [17] = assay: Antidepressant activity in rat assessed as reduction in immobility time at 20 mg/kg, po by forced swimming test relative to control; type: functional
Outline: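 Male rats dosed orally at 5, 10 or 20 mg/kg alongside vehicle and venlafaxine 30 mg/kg PO groups. 1 h post-dose, each rat placed in a glass cylinder (40 cm × 18 cm) holding 15 cm of 25 ± 1 °C water. Immobility time recorded over a 6 min trial; significant main effects followed by post hoc Fisher's test.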

[18] = target: Kappa-type opioid receptor (Homo sapiens) (UniProt P41145); assay: Displacement of [3H]U69593 from human kappa opioid receptor at 10 uM relative to control
Outline: (§5)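 Outsourced CNS receptor panel (55 binding assays); compound tested at 10 μM in primary radioligand binding; specific binding inhibition expressed relative to control, with >50% inhibition taken as a significant effect.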

[19] = target: B2 bradykinin receptor (Homo sapiens) (UniProt P30411); assay: Displacement of [3H]bradykinin from human bradykinin B2 receptor at 10 uM relative to control; outline: as §5
Salmonella typhimurium [20] = assay: Mutagenic activity in Salmonella typhimurium TA100 assessed as number of reversion mutation at 10 ug/plate; type: toxicity, organism-based; conditions: salmonella enterica subsp. enterica serovar typhimurium; outline: as §2
[21] = Tmax in Sprague-Dawley rat at 2 mg/kg, po; type: ADME, organism-based; set-up: dose 2 mg/kg, route oral; conditions: in vivo
[22] = target: L-type calcium channel, verapamil binding site (Homo sapiens, UniProt O60840+Q01668+Q13698+Q13936); assay: Inhibition of human L-type calcium channel verapamil binding site at 10 uM by [3H]D88 binding assay relative to control; outline: as §5
[23] = Drug uptake in Sprague-Dawley rat plasma at 0.5 mg/kg iv after 0.50 hrs; type: ADME, organism-based; set-up: dose 0.5 mg/kg, route intravenous; outline: as §4
Rattus norvegicus [24] = assay: Toxicity in rat assessed as effect on locomotion at 20 mg/kg, po after 60 mins by spontaneous locomotor test; type: organism-based; set-up: dose 20 mg/kg, route oral; conditions: in vivo, 1 h
Outline: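 Rats dosed orally at 20 mg/kg, with vehicle and venlafaxine 30 mg/kg PO as controls; 60 min later placed singly in novel 40×40×50 cm cages under dim light with sound attenuation; activity recorded automatically in 5 min bins over 30 min; mean ± SEM.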

[25] = target: Beta-2 adrenergic receptor (Homo sapiens) (UniProt P07550); assay: Displacement of [3H]CGP-12177 from human beta2-adrenergic receptor at 10 uM relative to control; outline: as §3
[26] = target: D(1A) dopamine receptor (Homo sapiens) (UniProt P21728); assay: Displacement of [3H]SCH23390 from human dopamine D1 receptor at 10 uM relative to control; outline: as §3
[27] = target: Adrenergic receptor alpha-2 (Homo sapiens) (UniProt P08913+P18825+P18089); assay: Displacement of [3H]-RX-821002 from alpha-2 adrenergic receptor (unknown origin) at 10 uM relative to control; type: protein assay; outline: as §3
Homo sapiens = organism: Homo sapiens; assay: Displacement of [3H]GABA from GABA receptor (unknown origin) at 10 uM relative to control; outline: as §3
[28] = target: Mu-type opioid receptor (Homo sapiens) (UniProt P35372); assay: Displacement of […] from human mu opioid receptor at 10 uM relative to control; outline: as §3
Salmonella typhimurium [29] = assay: Mutagenic activity in Salmonella typhimurium TA100 assessed as number of reversion mutation at 30 ug/plate; type: toxicity, organism-based; conditions: salmonella enterica subsp. enterica serovar typhimurium; outline: as §2
Salmonella typhimurium [30] = assay: Mutagenic activity in Salmonella typhimurium TA98 assessed as number of reversion mutation at 100 ug/plate; type: toxicity, organism-based; conditions: salmonella enterica subsp. enterica serovar typhimurium; outline: as §2
[31] = target: 5-hydroxytryptamine receptor 2A (Homo sapiens) (UniProt P28223); assay: Displacement of [3H]ketanserin from human 5-HT2A receptor at 10 uM relative to control; outline: as §5
[32] = target: 5-hydroxytryptamine receptor 1B (Homo sapiens) (UniProt P28222); assay: Displacement of [125I]CYP from human 5-HT1B receptor at 10 uM relative to control; outline: as §3
5-hydroxytryptamine receptor 1B (Homo sapiens), sequence (P28222 whole entry): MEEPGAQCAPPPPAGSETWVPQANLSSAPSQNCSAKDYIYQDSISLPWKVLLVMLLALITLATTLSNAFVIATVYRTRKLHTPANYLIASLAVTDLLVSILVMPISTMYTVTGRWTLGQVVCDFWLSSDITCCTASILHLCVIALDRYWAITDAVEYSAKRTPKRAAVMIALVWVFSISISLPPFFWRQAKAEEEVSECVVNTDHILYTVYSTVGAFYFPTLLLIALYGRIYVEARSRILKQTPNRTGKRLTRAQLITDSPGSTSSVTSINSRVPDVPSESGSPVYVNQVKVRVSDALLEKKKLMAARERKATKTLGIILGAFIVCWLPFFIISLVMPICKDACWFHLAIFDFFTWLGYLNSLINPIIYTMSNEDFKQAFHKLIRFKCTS

D(1A) dopamine receptor (Homo sapiens), sequence (P21728 whole entry): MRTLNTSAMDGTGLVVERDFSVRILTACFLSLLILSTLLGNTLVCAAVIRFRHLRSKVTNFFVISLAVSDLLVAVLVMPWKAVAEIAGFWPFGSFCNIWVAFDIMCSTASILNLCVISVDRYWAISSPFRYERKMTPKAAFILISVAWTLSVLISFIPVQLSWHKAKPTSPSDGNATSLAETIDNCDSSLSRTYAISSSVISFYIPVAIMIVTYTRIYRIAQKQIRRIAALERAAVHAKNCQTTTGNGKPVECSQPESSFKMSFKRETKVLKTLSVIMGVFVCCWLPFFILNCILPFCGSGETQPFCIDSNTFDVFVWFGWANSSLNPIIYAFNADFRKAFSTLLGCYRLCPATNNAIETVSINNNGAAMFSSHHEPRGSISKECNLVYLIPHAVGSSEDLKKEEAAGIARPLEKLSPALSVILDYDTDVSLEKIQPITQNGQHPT
Beta-2 adrenergic receptor (Homo sapiens), sequence (P07550 whole entry, looked up): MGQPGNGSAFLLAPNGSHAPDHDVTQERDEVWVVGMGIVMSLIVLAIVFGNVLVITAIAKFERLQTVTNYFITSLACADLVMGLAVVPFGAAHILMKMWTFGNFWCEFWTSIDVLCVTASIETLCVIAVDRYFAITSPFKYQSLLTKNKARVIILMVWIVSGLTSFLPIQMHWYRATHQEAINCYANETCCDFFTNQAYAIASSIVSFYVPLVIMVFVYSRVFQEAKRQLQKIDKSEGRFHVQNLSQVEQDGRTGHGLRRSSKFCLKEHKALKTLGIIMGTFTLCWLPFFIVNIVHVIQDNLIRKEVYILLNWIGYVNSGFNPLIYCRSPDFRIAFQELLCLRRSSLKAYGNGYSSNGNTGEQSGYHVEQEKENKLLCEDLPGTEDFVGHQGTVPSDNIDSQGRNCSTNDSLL
Adenosine receptor A3 (Homo sapiens), sequence (P0DMS8 whole entry): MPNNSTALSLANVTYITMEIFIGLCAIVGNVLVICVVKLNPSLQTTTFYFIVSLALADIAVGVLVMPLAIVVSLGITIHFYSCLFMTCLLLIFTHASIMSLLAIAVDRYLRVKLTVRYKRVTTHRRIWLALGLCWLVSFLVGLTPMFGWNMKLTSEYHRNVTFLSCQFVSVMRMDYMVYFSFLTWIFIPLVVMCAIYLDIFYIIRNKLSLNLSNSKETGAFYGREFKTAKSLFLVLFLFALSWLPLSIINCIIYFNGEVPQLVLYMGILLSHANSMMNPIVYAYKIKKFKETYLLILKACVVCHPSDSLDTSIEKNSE
Histamine H2 receptor (Homo sapiens), sequence (P25021 whole entry): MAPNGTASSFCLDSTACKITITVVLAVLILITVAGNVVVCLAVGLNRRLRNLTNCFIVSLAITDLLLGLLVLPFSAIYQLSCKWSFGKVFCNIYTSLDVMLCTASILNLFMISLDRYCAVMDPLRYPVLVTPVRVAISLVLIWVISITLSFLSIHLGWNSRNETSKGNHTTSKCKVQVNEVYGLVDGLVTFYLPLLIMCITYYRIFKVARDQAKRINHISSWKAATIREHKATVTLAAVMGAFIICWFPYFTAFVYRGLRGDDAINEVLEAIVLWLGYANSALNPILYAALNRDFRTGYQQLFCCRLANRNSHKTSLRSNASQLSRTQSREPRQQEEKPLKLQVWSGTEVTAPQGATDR
Mu-type opioid receptor (Homo sapiens), sequence (P35372 whole entry): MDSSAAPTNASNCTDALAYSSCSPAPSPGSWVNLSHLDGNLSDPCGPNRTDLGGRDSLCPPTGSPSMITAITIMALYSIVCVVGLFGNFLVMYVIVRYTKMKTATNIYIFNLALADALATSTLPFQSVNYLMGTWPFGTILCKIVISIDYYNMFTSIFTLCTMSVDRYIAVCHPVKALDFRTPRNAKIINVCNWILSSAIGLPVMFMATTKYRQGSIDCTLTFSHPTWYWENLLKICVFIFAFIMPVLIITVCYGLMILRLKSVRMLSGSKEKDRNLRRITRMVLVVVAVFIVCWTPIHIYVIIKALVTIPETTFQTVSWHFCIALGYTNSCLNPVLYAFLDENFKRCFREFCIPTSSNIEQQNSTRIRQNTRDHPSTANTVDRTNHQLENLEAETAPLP
Kappa-type opioid receptor (Homo sapiens), sequence (P41145 whole entry): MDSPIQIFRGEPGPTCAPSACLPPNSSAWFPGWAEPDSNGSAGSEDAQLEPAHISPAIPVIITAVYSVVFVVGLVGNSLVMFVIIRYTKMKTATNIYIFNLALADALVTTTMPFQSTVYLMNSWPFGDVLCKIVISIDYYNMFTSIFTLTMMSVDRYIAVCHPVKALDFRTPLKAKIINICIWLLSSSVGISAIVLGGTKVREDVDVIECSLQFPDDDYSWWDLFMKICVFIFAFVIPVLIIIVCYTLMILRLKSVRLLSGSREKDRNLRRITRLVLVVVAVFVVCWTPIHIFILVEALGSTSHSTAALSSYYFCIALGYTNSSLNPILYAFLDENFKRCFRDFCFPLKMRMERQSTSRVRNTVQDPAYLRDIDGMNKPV
B2 bradykinin receptor (Homo sapiens), sequence (P30411 whole entry): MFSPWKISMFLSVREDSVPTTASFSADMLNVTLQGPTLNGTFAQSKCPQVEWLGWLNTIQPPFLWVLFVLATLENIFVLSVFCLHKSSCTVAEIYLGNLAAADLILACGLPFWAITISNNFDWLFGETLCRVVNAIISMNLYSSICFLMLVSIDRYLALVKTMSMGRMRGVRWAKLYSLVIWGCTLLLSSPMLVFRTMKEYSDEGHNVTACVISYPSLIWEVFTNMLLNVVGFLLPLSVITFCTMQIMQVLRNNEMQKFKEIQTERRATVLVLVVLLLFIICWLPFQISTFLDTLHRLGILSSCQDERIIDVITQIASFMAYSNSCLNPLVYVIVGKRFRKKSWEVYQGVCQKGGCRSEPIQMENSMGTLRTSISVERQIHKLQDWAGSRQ
D(2) dopamine receptor (Homo sapiens), sequence (P14416 whole entry): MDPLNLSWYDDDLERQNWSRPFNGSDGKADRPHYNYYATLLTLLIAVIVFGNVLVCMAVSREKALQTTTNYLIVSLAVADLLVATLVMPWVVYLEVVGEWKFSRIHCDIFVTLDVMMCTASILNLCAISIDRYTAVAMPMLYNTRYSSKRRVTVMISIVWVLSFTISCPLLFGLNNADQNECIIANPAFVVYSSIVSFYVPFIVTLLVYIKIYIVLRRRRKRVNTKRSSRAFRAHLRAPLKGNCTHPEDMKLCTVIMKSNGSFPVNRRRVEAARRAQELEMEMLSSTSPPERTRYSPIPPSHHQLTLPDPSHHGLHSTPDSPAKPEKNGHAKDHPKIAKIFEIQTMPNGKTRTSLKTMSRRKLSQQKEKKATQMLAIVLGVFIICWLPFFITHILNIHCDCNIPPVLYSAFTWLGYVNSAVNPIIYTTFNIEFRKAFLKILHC
5-hydroxytryptamine receptor 7 (Homo sapiens), sequence (P34969 whole entry): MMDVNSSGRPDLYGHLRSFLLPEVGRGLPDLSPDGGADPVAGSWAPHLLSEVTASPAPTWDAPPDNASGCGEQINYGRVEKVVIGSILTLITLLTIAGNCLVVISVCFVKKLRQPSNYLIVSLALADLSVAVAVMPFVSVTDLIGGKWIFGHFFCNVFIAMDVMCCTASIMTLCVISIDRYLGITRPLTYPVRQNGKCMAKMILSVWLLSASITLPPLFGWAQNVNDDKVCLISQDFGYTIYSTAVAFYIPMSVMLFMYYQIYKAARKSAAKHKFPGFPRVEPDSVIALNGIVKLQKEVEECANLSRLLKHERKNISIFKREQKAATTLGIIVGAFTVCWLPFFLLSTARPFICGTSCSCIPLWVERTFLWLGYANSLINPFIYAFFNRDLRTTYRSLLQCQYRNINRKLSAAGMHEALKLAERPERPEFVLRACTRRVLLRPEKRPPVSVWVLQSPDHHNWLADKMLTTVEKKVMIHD
5-hydroxytryptamine receptor 2A (Homo sapiens), sequence (P28223 whole entry): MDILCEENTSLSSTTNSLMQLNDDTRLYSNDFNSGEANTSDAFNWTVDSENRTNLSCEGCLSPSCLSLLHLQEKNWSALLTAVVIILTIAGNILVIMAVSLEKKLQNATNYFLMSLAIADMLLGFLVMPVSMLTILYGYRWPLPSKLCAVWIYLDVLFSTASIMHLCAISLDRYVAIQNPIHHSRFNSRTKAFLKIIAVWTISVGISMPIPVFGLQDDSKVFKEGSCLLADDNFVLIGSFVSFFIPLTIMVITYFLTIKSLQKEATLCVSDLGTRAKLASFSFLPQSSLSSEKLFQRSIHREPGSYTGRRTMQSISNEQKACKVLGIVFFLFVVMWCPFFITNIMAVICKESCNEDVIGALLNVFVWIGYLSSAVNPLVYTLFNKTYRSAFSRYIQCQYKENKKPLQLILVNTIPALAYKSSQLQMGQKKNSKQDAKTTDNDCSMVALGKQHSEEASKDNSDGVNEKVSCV
Melanocortin receptor 4 (Homo sapiens), sequence (P32245 whole entry): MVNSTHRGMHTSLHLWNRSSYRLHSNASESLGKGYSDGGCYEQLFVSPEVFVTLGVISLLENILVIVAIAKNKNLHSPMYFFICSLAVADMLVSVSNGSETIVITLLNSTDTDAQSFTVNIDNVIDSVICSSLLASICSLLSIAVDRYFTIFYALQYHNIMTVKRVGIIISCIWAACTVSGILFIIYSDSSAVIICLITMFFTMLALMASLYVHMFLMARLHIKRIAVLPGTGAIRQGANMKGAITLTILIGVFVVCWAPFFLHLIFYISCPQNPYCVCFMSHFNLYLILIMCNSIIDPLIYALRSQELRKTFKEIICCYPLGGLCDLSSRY

CN(C)CCC(c1ccc(Cl)c(Cl)c1)N1CCOCC1 (stereo not drawn)
AUC [1]: 78.6 ng·h/mL | Activity (Salmonella typhimurium [2]): 74 | inhibition [3]: 0.8% | inhibition [4]: -8% | clearance [5]: 100 mL/min/kg | concentration at 0.08 h [6]: 1120 ng/mL | inhibition [7]: 2.6% | concentration at 2 h [8]: 10.9 ng/mL | concentration at 4 h [9]: 3.7 ng/mL | concentration at 4 h [10]: 42.2 ng/mL | Vz/F (Rattus norvegicus [11]): 8.3 L/kg | inhibition [12]: 8.9% | AUC(0-inf) [13]: 80 ng·h/mL | survival at 336 h [14]: 100% | inhibition [15]: 4% | Kp at 2 h [16]: 16.4 | inhibition in vivo at 20 mg/kg (Rattus norvegicus [17]): 66% | inhibition [18]: 11.2% | inhibition [19]: -3.8% | Activity (Salmonella typhimurium [20]): 75 | Tmax [21]: 30 min | inhibition at 10 µM [22]: 41.8% | concentration at 0.5 h [23]: 44.5 ng/mL | Activity (Rattus norvegicus [24]): Non-toxic | inhibition [25]: 4.9% | inhibition [26]: 2.2% | inhibition [27]: 9.6% | inhibition (Homo sapiens): 9.8% | inhibition [28]: 39.7% | Activity (Salmonella typhimurium [29]): 75 | Activity (Salmonella typhimurium [30]): 41 | inhibition [31]: 32.1% | inhibition [32]: 0.7%
